ChEMBL document CHEMBL3108769, “Development of 1,8-naphthalimides as clathrin inhibitors” (J Med Chem, 2014)
pIC50: −log10 of the molar value. Calls of active or inactive are those of the source. No cut-off for these calls is given here.

Key:
Clathrin heavy chain 1 [1] = biological target: T1, Clathrin heavy chain 1 (Homo sapiens, UniProt Q00610); assay: Inhibition of recombinant GST-tagged clathrin heavy chain (unknown origin) at 100 uM after 1 hr by ELISA
U2OS = assay: Inhibition of clathrin in human U2OS cells assessed as texas red-Tf endocytosis incubated 30 mins prior to texas red-Tf addition measured after 8 mins; assay type: cell-based
How it was run: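 U2OS cells preincubated 30 min with inhibitor (1 to 300 μM) or vehicle, then 4 μg/mL Tf-A594 added for 8 min at 37 °C. Uptake quantified by automated imaging and analysis, ~1200 cells per point. IC50 fitted; reported as mean ±95% CI from three wells.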

Ovis aries [2] = species on record: Ovis aries; settings: 300 uM
Ovis aries [3] = species on record: Ovis aries; assay: Inhibition of phosphotidylserine-stimulated sheep brain dynamin 1 GTPase activity assessed as inhibition of phosphate release from GTP at 100 uM after 30 mins by malachite green reagent method
[4] = Inhibition of phosphotidylserine-stimulated sheep brain dynamin 1 GTPase activity assessed as inhibition of phosphate release from GTP after 30 mins by malachite green reagent method; design: species or system Ovis aries
How it was run: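 Native dynamin I purified from sheep brain (peripheral membrane fraction, GST-Amph2-SH3-sepharose affinity). Dynamin (20 nM) stimulated by 4 μg/mL sonicated phosphatidylserine with compound for 30 min at 37 °C. Buffer: 5 mM Tris-HCl pH 7.4, 10 mM NaCl, 2 mM Mg2+, 1 μg/mL leupeptin, 0.1 mM PMSF, 0.3 mM GTP. Phosphate release read by malachite green.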

Clathrin heavy chain 1 [5] = biological target: T1, Clathrin heavy chain 1; assay: Inhibition of recombinant GST-tagged clathrin heavy chain (unknown origin) after 1 hr by ELISA

T1 sequence (Q00610 whole entry): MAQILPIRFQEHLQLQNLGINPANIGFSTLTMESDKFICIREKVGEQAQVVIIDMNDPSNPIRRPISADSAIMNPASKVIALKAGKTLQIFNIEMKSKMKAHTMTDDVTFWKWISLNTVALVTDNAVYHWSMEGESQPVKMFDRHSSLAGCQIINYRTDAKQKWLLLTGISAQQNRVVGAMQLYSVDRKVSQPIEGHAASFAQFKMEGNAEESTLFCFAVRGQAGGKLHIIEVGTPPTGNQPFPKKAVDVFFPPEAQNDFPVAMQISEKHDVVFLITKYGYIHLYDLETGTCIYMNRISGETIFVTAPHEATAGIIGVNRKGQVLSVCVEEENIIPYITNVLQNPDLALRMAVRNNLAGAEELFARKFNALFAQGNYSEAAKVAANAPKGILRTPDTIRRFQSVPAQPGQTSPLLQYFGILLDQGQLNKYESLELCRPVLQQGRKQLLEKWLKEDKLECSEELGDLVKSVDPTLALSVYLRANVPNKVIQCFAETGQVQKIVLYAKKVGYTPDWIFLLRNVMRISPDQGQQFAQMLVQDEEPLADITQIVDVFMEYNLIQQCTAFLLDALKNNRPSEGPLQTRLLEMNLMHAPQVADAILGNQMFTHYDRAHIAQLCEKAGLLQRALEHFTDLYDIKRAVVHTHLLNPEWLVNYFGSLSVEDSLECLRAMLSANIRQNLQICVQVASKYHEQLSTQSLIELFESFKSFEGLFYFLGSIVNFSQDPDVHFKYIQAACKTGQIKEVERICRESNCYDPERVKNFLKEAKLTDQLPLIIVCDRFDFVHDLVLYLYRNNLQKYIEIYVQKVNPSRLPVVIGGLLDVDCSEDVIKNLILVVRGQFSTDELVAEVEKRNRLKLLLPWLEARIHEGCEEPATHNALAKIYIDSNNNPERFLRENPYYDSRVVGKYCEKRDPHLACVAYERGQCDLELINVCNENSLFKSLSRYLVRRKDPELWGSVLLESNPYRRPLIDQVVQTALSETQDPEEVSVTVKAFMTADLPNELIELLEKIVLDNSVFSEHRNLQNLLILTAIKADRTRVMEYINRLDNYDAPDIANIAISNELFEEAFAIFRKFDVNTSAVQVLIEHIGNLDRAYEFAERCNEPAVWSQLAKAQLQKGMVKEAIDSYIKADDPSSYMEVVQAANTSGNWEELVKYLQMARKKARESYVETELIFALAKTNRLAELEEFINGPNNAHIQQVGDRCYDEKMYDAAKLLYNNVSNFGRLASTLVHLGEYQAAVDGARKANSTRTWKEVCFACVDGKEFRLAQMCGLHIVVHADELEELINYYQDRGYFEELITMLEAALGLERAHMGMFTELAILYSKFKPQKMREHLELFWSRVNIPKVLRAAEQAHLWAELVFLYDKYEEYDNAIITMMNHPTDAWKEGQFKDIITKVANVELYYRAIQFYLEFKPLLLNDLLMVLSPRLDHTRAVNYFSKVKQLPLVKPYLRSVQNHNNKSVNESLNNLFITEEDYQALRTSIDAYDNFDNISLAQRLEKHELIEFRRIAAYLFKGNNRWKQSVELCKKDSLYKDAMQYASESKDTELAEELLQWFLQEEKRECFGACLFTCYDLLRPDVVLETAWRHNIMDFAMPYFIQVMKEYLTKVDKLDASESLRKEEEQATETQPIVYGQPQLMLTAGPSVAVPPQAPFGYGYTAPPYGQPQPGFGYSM

Structure (SMILES): Nc1ccc(CN2C(=O)c3cccc4cc(O)cc(c34)C2=O)cc1
- inhibition (Clathrin heavy chain 1 [1]): inactive

Structure (SMILES): Nc1ccc(CN2C(=O)c3cccc4cc([N+](=O)[O-])cc(c34)C2=O)cc1
- inhibition (Clathrin heavy chain 1 [1]): inactive

Structure (SMILES): Cc1ccc(CN2C(=O)c3cccc4cc(S(=O)(=O)O)cc(c34)C2=O)cc1
- inhibition (U2OS): inactive
- inhibition (Ovis aries [2]): inactive

Structure (SMILES): Nc1ccc(N2C(=O)c3cccc4cc(S(=O)(=O)O)cc(c34)C2=O)cc1
- inhibition (Ovis aries [3]): inactive
- inhibition (U2OS): inactive
- inhibition (Clathrin heavy chain 1 [1]): inactive

Structure (SMILES): COc1ccc(CN2C(=O)c3cccc4cc(S(=O)(=O)O)cc(c34)C2=O)cc1
- inhibition (U2OS): inactive
- inhibition (Ovis aries [2]): inactive

Structure (SMILES): Nc1ccccc1CN1C(=O)c2cccc3cc(S(=O)(=O)O)cc(c23)C1=O
- inhibition (U2OS): inactive
- pIC50 [4]: 3.97

Structure (SMILES): Nc1ccc(CN2C(=O)c3cccc4c([N+](=O)[O-])ccc(c34)C2=O)cc1
- inhibition (Clathrin heavy chain 1 [1]): inactive

Structure (SMILES): Nc1ccc(CN2C(=O)c3cccc4cc(Br)cc(c34)C2=O)cc1
- inhibition (Clathrin heavy chain 1 [1]): inactive

Structure (SMILES): Nc1ccc(CN2C(=O)c3cccc4c(Cl)ccc(c34)C2=O)cc1
- inhibition (Clathrin heavy chain 1 [1]): inactive

Structure (SMILES): O=C1c2cccc3cc(S(=O)(=O)O)cc(c23)C(=O)N1Cc1ccc(F)cc1
- inhibition (U2OS): inactive
- pIC50 [4]: 3.51

Structure (SMILES): O=C1c2cccc3cc(S(=O)(=O)O)cc(c23)C(=O)N1Cc1ccc([N+](=O)[O-])cc1
- inhibition (U2OS): inactive
- pIC50 [4]: 4.31
- inhibition (Clathrin heavy chain 1 [1]): inactive

Structure (SMILES): Nc1ccc(CN2C(=O)c3cccc4c(N)ccc(c34)C2=O)cc1
- inhibition (Clathrin heavy chain 1 [1]): inactive

Structure (SMILES): Nc1cccc(CN2C(=O)c3cccc4cc(S(=O)(=O)O)cc(c34)C2=O)c1
- inhibition (U2OS): inactive
- pIC50 [4]: 3.58

Structure (SMILES): Nc1ccc(CN2C(=O)c3cccc4cc(S(=O)(=O)O)cc(c34)C2=O)cc1
- inhibition (Ovis aries [3]): inactive
- inhibition (U2OS): inactive

Structure (SMILES): Nc1ccc(CN2C(=O)c3cccc4cc(N)cc(c34)C2=O)cc1
- inhibition (Clathrin heavy chain 1 [1]): inactive

Structure (SMILES): O=C1c2cccc3cc(S(=O)(=O)O)cc(c23)C(=O)N1Cc1ccccc1
- inhibition (U2OS): inactive
- inhibition (Ovis aries [2]): inactive

Structure (SMILES): O=C1c2cccc3cc(S(=O)(=O)O)cc(c23)C(=O)N1Cc1ccc(O)cc1
- inhibition (U2OS): inactive
- inhibition (Ovis aries [2]): inactive

Structure (SMILES): O=C1c2cccc3cc(S(=O)(=O)O)cc(c23)C(=O)N1Cc1ccc(Cl)cc1
- inhibition (U2OS): inactive
- pIC50 [4]: 3.95

Structure (SMILES): Nc1ccc(CN2C(=O)c3cccc4cccc(c34)C2=O)cc1
- inhibition (Clathrin heavy chain 1 [1]): inactive

Structure (SMILES): Nc1ccc(CN2C(=O)c3cccc4c(S(=O)(=O)O)ccc(c34)C2=O)cc1
- inhibition (Clathrin heavy chain 1 [1]): inactive

Structure (SMILES): COc1cc2c3c(cccc3c1)C(=O)N(Cc1ccc(N)cc1)C2=O
- inhibition (Clathrin heavy chain 1 [1]): inactive

Structure (SMILES): Nc1ccc(CN2C(=O)c3cccc4c(Br)ccc(c34)C2=O)cc1
- inhibition (Clathrin heavy chain 1 [1]): inactive

Structure (SMILES): O=C(O)c1ccc(CN2C(=O)c3cccc4cc(S(=O)(=O)O)cc(c34)C2=O)cc1
- inhibition (U2OS): inactive
- pIC50 [4]: 3.73

Structure (SMILES): Nc1ccc(CN2C(=O)c3cc([N+](=O)[O-])cc4cc([N+](=O)[O-])cc(c34)C2=O)cc1
- inhibition (Clathrin heavy chain 1 [1]): inactive

Structure (SMILES): CN(C)c1ccc(CN2C(=O)c3cccc4cc(S(=O)(=O)O)cc(c34)C2=O)cc1
- inhibition (U2OS): inactive
- inhibition (Ovis aries [2]): inactive

Structure (SMILES): CCCN1C(=O)c2cccc3c(N)c(S(=O)(=O)O)cc(c23)C1=O
- pIC50 (Clathrin heavy chain 1 [5]): 3.92

Structure (SMILES): O=C1c2cccc3cc(S(=O)(=O)O)cc(c23)C(=O)N1Cc1ccc(Br)cc1
- inhibition (U2OS): inactive
- inhibition (Ovis aries [2]): inactive
